Test results reported in ChEMBL document CHEMBL4428078, “Discovery of S3-Truncated, C-6 Heteroaryl Substituted Aminothiazine β-Site APP Cleaving Enzyme-1 (BACE1) Inhibitors” (J Med Chem, 2016).
Each block holds one compound with its values, some of them ahead of it.

Assays:
Beta-secretase 1 = Beta-secretase 1 (Homo sapiens, UniProt P56817); experiment: Inhibition of BACE1 in human H4 cells expressing swedish mutant APP751 assessed as reduction in amyloid beta level measured after 19 hrs; type: cell-based
Beta-secretase 1, sequence (P56817 whole entry): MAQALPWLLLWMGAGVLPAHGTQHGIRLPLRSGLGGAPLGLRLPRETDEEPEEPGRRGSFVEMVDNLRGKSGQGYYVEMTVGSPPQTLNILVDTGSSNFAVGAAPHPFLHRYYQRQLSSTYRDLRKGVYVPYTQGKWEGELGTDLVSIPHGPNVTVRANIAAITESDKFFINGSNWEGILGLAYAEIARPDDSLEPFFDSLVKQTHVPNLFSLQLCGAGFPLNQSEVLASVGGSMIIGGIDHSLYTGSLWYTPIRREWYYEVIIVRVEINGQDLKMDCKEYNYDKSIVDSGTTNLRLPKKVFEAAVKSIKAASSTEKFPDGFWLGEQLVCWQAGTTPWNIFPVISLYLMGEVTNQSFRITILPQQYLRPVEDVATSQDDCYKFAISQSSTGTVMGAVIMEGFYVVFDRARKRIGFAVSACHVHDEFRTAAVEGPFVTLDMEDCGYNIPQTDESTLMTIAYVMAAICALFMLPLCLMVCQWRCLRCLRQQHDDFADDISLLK

[1] = Metabolic stability in human liver microsomes assessed as compound remaining at 0.5 uM measured after 10 mins; type: ADME, Microsome; details: read-out: Stability
Outline: (§1)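 Test compound at 0.5 µM incubated 10 min with mouse, rat or human liver microsomes. Read-out is percent of parent compound remaining.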

[2] = Metabolic stability in rat liver microsomes assessed as compound remaining at 0.5 uM measured after 10 mins; type: ADME, Microsome; details: read-out: Stability; outline: as §1
[3] = Metabolic stability in mouse liver microsomes assessed as compound remaining at 0.5 uM measured after 10 mins; type: ADME, Microsome; details: read-out: Stability; outline: as §1
Cytochrome P450 2D6 = Cytochrome P450 2D6 (Homo sapiens, UniProt P10635); experiment: Inhibition of recombinant human CYP2D6 preincubated for 10 mins followed by addition of AMMC as substrate measured after 45 mins; type: ADME
Cytochrome P450 2D6, sequence (P10635 whole entry): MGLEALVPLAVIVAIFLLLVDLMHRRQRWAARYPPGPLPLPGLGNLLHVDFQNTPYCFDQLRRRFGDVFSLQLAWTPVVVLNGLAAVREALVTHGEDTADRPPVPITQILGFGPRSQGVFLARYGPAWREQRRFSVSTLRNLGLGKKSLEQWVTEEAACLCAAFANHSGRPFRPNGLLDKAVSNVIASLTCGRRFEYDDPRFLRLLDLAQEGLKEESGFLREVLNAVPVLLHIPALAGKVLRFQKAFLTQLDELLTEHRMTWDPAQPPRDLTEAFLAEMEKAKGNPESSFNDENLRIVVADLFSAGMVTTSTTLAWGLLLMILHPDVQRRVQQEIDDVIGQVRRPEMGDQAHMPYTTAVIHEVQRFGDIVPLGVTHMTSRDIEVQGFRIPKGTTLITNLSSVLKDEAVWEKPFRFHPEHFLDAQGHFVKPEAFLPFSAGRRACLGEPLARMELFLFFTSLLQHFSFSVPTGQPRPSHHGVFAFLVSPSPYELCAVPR
Outline: (§2)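 Inhibition of recombinant human CYP1A2, CYP2C9, CYP2C19, CYP2D6 and CYP3A4 enzymes, reported as IC50.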

[4] = Plasma concentration in rat at 1 mg/kg, po measured after 5 hrs; type: ADME, organism-based
Outline: (§3)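 Female rats dosed orally in PEG-400:EtOH:Tween 80 (84:15:1) at 1, 3 or 10 mg/kg. Plasma and brain were collected 5 h post-dose, N=5 rats/dose. Total drug concentrations were determined and the brain/plasma ratio calculated. Values are means with SD.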

[5] = Oral bioavailability in rat at 10 mg/kg measured after 5 hrs; type: ADME, organism-based; details: in vivo
Outline: (§4)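 Rat IV/PO pharmacokinetics with a 2 mg/kg IV bolus and a 10 mg/kg oral dose. […] Oral bioavailability is calculated from the IV and PO AUC values.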

[6] = Drug uptake in rat brain at 10 mg/kg, po measured after 5 hrs; type: ADME, organism-based; details: read-out: Drug uptake; outline: as §3
[7] = Drug uptake in rat brain at 1 mg/kg, po measured after 5 hrs; type: ADME, organism-based; details: read-out: Drug uptake; outline: as §3
[8] = Ratio of drug level in brain to plasma of mouse at 30 mg/kg, po measured at 3 hrs post dose; type: ADME, organism-based; details: read-out: BPR
Outline: (§5)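 Young mice given a single oral dose of 30 mg/kg. Total brain and plasma drug levels were measured 3 h post-dose and the brain/plasma ratio derived.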

[9] = Ratio of drug level in brain to plasma of rat at 3 mg/kg, po measured at 5 hrs post dose; type: ADME, organism-based; details: read-out: BPR; outline: as §3
Rattus norvegicus [10] = experiment: In vivo inhibition of BACE1 in po dosed rat assessed as reduction in total amyloid beta level in brain measured after 5 hrs by ELISA relative to control
[11] = Plasma concentration in rat at 10 mg/kg, po measured after 5 hrs; type: ADME, organism-based; outline: as §3
[12] = Ratio of fraction unbound in rat plasma to IC50 for BACE1 in human H4 cells expressing swedish mutant APP751; type: ADME, cell-based
Cytochrome P450 1A2 = molecular target: T1, Cytochrome P450 1A2 (Homo sapiens, UniProt P05177); experiment: Inhibition of recombinant human CYP1A2 preincubated for 10 mins followed by addition of CEC as substrate measured after 45 mins; type: ADME; outline: as §2
T1 sequence (P05177 whole entry): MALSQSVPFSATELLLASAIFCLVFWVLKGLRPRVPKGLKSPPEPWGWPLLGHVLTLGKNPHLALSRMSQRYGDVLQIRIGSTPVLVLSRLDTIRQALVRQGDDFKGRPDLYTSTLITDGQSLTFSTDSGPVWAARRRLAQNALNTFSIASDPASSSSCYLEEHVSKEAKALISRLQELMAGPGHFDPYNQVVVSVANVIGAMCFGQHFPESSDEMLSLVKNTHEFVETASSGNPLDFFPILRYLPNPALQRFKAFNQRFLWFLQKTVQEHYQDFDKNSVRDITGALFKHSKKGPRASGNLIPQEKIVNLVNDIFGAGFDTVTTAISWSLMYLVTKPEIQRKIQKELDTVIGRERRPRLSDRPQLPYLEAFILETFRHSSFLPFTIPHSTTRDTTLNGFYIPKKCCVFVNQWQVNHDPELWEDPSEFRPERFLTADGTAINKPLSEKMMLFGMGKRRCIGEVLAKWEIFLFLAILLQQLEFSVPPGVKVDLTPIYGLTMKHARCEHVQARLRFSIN

[13] = Cmax in rat at 10 mg/kg, po measured after 5 hrs; type: ADME, organism-based; parameters: dose 10 mg/kg, route oral; details: in vivo; outline: as §4
[14] = Fraction unbound in mouse plasma; type: ADME, cell-free
Outline: (§6)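 Unbound fraction of drug determined in human, rat and mouse plasma, reported as percent unbound.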

Rattus norvegicus [15] = experiment: In vivo inhibition of BACE1 in po dosed rat assessed as reduction in brain amyloid beta42 level measured after 5 hrs by ELISA
[16] = Clearance in rat plasma at 2 mg/kg, iv administered as bolus or 10 mg/kg, po; type: ADME, organism-based
Outline: (§7)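 Rats given a 2 mg/kg IV bolus or 10 mg/kg orally for IV/PO pharmacokinetics. Clearance and volume of distribution come from the IV arm. Clearance is also expressed against rat hepatic blood flow.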

[17] = Drug uptake in mouse brain at 30 mg/kg, po measured after 3 hrs; type: ADME, organism-based; details: read-out: Drug uptake; outline: as §5
Rattus norvegicus [18] = experiment: In vivo inhibition of BACE1 in po dosed rat assessed as reduction in brain amyloid beta42 level measured after 5 hrs by ELISA relative to control
[19] = Clearance in rat plasma at 2 mg/kg, iv administered as bolus or 10 mg/kg, po relative to hepatic blood flow; type: ADME, organism-based; details: in vivo; outline: as §7
[20] = Ratio of drug level in brain to plasma of rat at 1 mg/kg, po measured at 5 hrs post dose; type: ADME, organism-based; details: read-out: BPR; outline: as §3
[21] = Drug uptake in rat brain at 3 mg/kg, po measured after 5 hrs; type: ADME, organism-based; details: read-out: Drug uptake; outline: as §3
[22] = Volume of distribution in rat plasma at 2 mg/kg, iv administered as bolus or 10 mg/kg, po; type: ADME, organism-based; outline: as §7
[23] = Fraction unbound in rat plasma at 1 to 10 mg/kg, po; type: ADME, organism-based; details: in vivo
Cytochrome P450 2C9 = Cytochrome P450 2C9 (Homo sapiens, UniProt P11712); experiment: Inhibition of recombinant human CYP2C9 preincubated for 10 mins followed by addition of MFC as substrate measured after 45 mins; type: ADME; outline: as §2
Cytochrome P450 2C9, sequence (P11712 whole entry): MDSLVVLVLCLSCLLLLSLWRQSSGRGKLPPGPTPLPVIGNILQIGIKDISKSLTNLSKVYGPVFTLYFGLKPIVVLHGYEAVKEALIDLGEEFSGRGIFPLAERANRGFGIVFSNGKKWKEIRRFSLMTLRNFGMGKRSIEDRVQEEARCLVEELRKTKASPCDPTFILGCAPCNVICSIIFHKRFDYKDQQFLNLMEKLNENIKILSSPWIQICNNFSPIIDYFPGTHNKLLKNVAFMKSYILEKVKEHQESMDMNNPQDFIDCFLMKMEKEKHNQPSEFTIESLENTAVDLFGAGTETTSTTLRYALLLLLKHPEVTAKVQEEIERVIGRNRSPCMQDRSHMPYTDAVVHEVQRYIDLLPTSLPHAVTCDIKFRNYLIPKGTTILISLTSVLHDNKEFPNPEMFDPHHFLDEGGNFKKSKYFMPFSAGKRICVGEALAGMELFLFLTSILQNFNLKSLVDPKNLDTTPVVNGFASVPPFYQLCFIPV

Cytochrome P450 3A4 = Cytochrome P450 3A4 (Homo sapiens, UniProt P08684); experiment: Inhibition of recombinant human CYP3A4 preincubated for 10 mins followed by addition of BFC as substrate measured after 45 mins; type: ADME; outline: as §2
Cytochrome P450 3A4, sequence (P08684 whole entry): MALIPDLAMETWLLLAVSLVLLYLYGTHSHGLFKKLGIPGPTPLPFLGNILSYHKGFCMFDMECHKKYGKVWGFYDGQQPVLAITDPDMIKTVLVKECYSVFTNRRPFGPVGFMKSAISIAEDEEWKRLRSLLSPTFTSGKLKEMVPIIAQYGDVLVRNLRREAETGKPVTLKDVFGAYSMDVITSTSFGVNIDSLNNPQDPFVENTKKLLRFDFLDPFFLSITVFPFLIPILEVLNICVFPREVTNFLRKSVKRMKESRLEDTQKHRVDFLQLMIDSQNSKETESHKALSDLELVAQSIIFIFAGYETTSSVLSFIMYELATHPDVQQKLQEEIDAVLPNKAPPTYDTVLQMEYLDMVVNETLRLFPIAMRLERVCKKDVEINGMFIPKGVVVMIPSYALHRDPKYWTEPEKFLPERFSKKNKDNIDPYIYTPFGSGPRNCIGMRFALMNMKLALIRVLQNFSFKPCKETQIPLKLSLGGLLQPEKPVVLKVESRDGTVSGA

[24] = Plasma concentration in rat at 3 mg/kg, po measured after 5 hrs; type: ADME, organism-based; outline: as §3
[25] = Fraction unbound in rat plasma; type: ADME, cell-free; outline: as §6
[26] = Ratio of drug level in brain to plasma of rat at 10 mg/kg, po measured at 5 hrs post dose; type: ADME, organism-based; details: read-out: BPR; outline: as §3
Cytochrome P450 2C19 = Cytochrome P450 2C19 (Homo sapiens, UniProt P33261); experiment: Inhibition of recombinant human CYP2C19 preincubated for 10 mins followed by addition of CEC as substrate measured after 45 mins; type: ADME; outline: as §2
Cytochrome P450 2C19, sequence (P33261 whole entry): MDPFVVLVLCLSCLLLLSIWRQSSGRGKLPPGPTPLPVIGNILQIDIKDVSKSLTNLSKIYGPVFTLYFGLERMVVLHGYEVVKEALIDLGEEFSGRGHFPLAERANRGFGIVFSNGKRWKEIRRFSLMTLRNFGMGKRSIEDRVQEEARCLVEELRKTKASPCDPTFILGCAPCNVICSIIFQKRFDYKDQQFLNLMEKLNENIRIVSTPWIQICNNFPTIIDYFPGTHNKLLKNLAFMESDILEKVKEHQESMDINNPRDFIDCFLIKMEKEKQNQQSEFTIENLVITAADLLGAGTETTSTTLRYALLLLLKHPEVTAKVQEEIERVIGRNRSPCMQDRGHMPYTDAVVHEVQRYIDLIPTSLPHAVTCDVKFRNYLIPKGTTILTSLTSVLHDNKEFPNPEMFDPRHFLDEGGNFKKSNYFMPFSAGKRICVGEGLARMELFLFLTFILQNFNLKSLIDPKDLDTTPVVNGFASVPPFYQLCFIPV

Rattus norvegicus [27] = experiment: In vivo inhibition of BACE1 in po dosed rat assessed as reduction in brain amyloid beta40 level measured after 5 hrs by ELISA relative to control
[28] = Fraction unbound in human plasma; type: ADME, cell-free; outline: as §6
[29] = Plasma concentration in mouse at 30 mg/kg, po measured after 3 hrs; type: ADME, organism-based; outline: as §5
Mus musculus = experiment: In vivo inhibition of BACE1 in mouse assessed as reduction in brain amyloid beta level at 30 mg/kg, po measured after 3 hrs by ELISA relative to control; type: functional
Outline: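 Young mice dosed orally at 30 mg/kg. Brain Aβ was measured 3 h post-dose and expressed as percent reduction.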

Structure (SMILES): Cc1nocc1[C@@H]1C[C@@](C)(c2ccc(F)cc2F)N=C(N)S1
IC50 (Beta-secretase 1): 300 nM
remaining at 10 min, 0.5 µM [1]: 65%
remaining at 10 min, 0.5 µM [2]: 77%
remaining at 10 min, 0.5 µM [3]: 80%

Structure (SMILES): C[C@@]1(c2ccc(F)cc2F)C[C@@H](c2cncnc2)SC(N)=N1
IC50 (Cytochrome P450 2D6): > 20000 nM
IC50 (Beta-secretase 1): 310 nM
concentration at 5 h [4]: 0.82 µM
bioavailability [5]: > 100%
concentration at 5 h [6]: 12 µM
concentration at 5 h [7]: 2.3 µM
Kp at 3 h [8]: 1.8
Kp at 5 h [9]: 1.8
inhibition (Rattus norvegicus [10]): Dose-dependent effect
concentration at 5 h [11]: 6.6 µM
remaining at 10 min, 0.5 µM [1]: 90%
Ratio [12]: 6
IC50 (Cytochrome P450 1A2): > 20000 nM
Cmax [13]: 3.7 µM
fraction unbound [14]: 0.42
EC50 (Rattus norvegicus [15]): 3800 nM
clearance [16]: 12 mL/min/kg
concentration at 3 h [17]: 6.7 µM
inhibition (Rattus norvegicus [18]): Dose-dependent effect
CL [19]: 20%
Kp at 5 h [20]: 2.8
concentration at 5 h [21]: 2.8 µM
Vd [22]: 8.2 L/kg
remaining at 10 min, 0.5 µM [2]: 95%
Cp(f) [23]: 1.8 µM
IC50 (Cytochrome P450 2C9): > 20000 nM
IC50 (Cytochrome P450 3A4): > 20000 nM
concentration at 5 h [24]: 1.8 µM
fraction unbound [25]: 0.48
Kp at 5 h [26]: 1.8
remaining at 10 min, 0.5 µM [3]: 68%
IC50 (Cytochrome P450 2C19): 9000 nM
inhibition (Rattus norvegicus [27]): Dose-dependent effect
fraction unbound [28]: 0.37
concentration at 3 h [29]: 6.7 µM

Structure (SMILES): Cc1noc(C)c1[C@@H]1C[C@@](C)(c2ccc(F)cc2)N=C(N)S1
IC50 (Beta-secretase 1): 600 nM
remaining at 10 min, 0.5 µM [1]: 73%
remaining at 10 min, 0.5 µM [2]: 78%
remaining at 10 min, 0.5 µM [3]: 90%

Structure (SMILES): Cc1noc(C)c1[C@@H]1C[C@@](C)(c2sccc2Cl)N=C(N)S1
IC50 (Beta-secretase 1): 300 nM
remaining at 10 min, 0.5 µM [1]: 11%
remaining at 10 min, 0.5 µM [2]: 12%
remaining at 10 min, 0.5 µM [3]: 21%

Structure (SMILES): Cc1onc(-c2ccc(F)cc2)c1[C@@H]1C[C@@](C)(c2ccc(F)cc2F)N=C(N)S1
IC50 (Beta-secretase 1): 320 nM
remaining at 10 min, 0.5 µM [1]: 24%
remaining at 10 min, 0.5 µM [2]: 35%
remaining at 10 min, 0.5 µM [3]: 23%

More lines, main results first:

IC50 (Beta-secretase 1): 420 nM
remaining at 10 min, 0.5 µM [1]: 35%
remaining at 10 min, 0.5 µM [2]: 67%
remaining at 10 min, 0.5 µM [3]: 59%
Structure (SMILES): Cc1noc(C(F)F)c1[C@@H]1C[C@@](C)(c2ccc(F)cc2F)N=C(N)S1

IC50 (Beta-secretase 1): 420 nM
remaining at 10 min, 0.5 µM [1]: 35%
remaining at 10 min, 0.5 µM [2]: 67%
remaining at 10 min, 0.5 µM [3]: 59%
Structure (SMILES): CCc1noc(CC)c1[C@@H]1C[C@@](C)(c2ccc(F)cc2F)N=C(N)S1

IC50 (Beta-secretase 1): 350 nM
Kp at 3 h [8]: 1.3
remaining at 10 min, 0.5 µM [1]: 70%
concentration at 3 h [17]: 4.3 µM
remaining at 10 min, 0.5 µM [2]: 78%
remaining at 10 min, 0.5 µM [3]: 72%
concentration at 3 h [29]: 4.3 µM
Structure (SMILES): Cn1nccc1[C@@H]1C[C@@](C)(c2ccc(F)cc2F)N=C(N)S1
inhibition in vivo at 30 mg/kg (Mus musculus): 62%
